From ChEMBL document CHEMBL4196022, “Alkynyl-containing phenylthiazoles: Systemically active antibacterial agents effective against methicillin-resistant Staphylococcus aureus (MRSA)” (Eur J Med Chem, 2018)
pEC50: −log10 of the molar value. ≈ marks a conversion by molar mass, not a printed value. Calls of active or inactive are those of the source. The calls are words filed in the database; no cut-off is given here.

Key:
[1] = Induction of proton motive force collapse in Escherichia coli inverted membrane vesicle in presence of succinate/O2-driven PMF generation system by ACMA-based fluorescence assay; assay type: functional, cell membranes
Outline: (§1)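 E. coli inverted membrane vesicles had proton motive force generated either by ATP or by succinate/O2. PMF collapse was followed as a dose response to give EC50, with CCCP as the reference uncoupler.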

[2] = Induction of proton motive force collapse in Escherichia coli inverted membrane vesicle in presence of ATP-driven PMF generation system by ACMA-based fluorescence assay; assay type: functional, cell membranes; outline: as §1
Staphylococcus aureus [3] = assay: Potency index, ratio of vancomycin MIC to compound MIC for antibacterial activity against vancomycin-resistant Staphylococcus aureus VRS11a; assay type: functional
Staphylococcus aureus [4] = assay: Bactericidal activity against methicillin-resistant Staphylococcus aureus NRS107 up to 18 hrs by broth microdilution assay; assay type: functional; conditions: NRS107, 18 h, read-out: MBC99.9
Staphylococcus aureus [5] = assay: Antibacterial activity against methicillin-resistant Staphylococcus aureus NRS107 after 20 hrs by broth microdilution assay; assay type: functional; conditions: NRS107, 20 h
Outline: (§2)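 Broth microdilution per CLSI in cation-adjusted Mueller Hinton broth. Compounds serially diluted, in triplicate. Incubation at 37 °C for at least 20 hours. MIC taken as the lowest concentration with no visible bacterial growth.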

Staphylococcus aureus [6] = assay: Bactericidal activity against methicillin-resistant Staphylococcus aureus USA300 up to 18 hrs by broth microdilution assay; assay type: functional; conditions: USA300, 18 h, read-out: MBC99.9
Staphylococcus aureus [7] = assay: Antibacterial activity against vancomycin-resistant Staphylococcus aureus VRS10 after 20 hrs by broth microdilution assay; assay type: functional; conditions: VRS10, 20 h; outline: as §2
Staphylococcus aureus [8] = assay: Ratio of MBC to MIC for vancomycin-resistant Staphylococcus aureus VRS12; assay type: functional
Outline: (§3)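 MBC/MIC ratio. […] MBC by plating no-growth wells onto tryptic soy agar at 37 °C for at least 18 h; taken as the concentration giving 99.9% growth inhibition.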

Staphylococcus aureus [9] = assay: Bactericidal activity against methicillin-resistant Staphylococcus aureus NRS123 (USA400) at 4 times MIC after 24 hrs by time kill assay; assay type: functional, organism-based
Staphylococcus aureus [10] = assay: Bactericidal activity against methicillin resistant vancomycin-resistant Staphylococcus aureus VRS12 up to 18 hrs by broth microdilution assay; assay type: functional; conditions: VRS12, 18 h, read-out: MBC99.9
Outline: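 MBC set up from the MIC plates. Aliquots from wells with no growth spotted onto tryptic soy agar and incubated at 37 °C for at least 18 hours. MBC taken as the lowest concentration giving 99.9% inhibition of bacterial growth.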

Staphylococcus aureus [11] = assay: Ratio of MBC to MIC for vancomycin-resistant Staphylococcus aureus VRS11a; assay type: functional; outline: as §3
Staphylococcus aureus [12] = assay: Bactericidal activity against methicillin-resistant Staphylococcus aureus USA300 at 4 times MIC after 24 hrs by time kill assay; assay type: functional, organism-based
Staphylococcus aureus [13] = assay: Bactericidal activity against methicillin resistant vancomycin-resistant Staphylococcus aureus VRS10 up to 18 hrs by broth microdilution assay; assay type: functional; conditions: VRS10, 18 h, read-out: MBC99.9
Staphylococcus aureus [14] = assay: Antibacterial activity against methicillin-resistant Staphylococcus aureus USA300 after 20 hrs by broth microdilution assay; assay type: functional; conditions: USA300, 20 h; outline: as §2
Staphylococcus aureus [15] = assay: Ratio of MBC to MIC for methicillin-resistant Staphylococcus aureus NRS119; assay type: functional; outline: as §3
Staphylococcus aureus [16] = assay: Ratio of MBC to MIC for methicillin-resistant Staphylococcus aureus NRS107; assay type: functional; outline: as §3
Staphylococcus aureus [17] = assay: Antibacterial activity against vancomycin-resistant Staphylococcus aureus VRS11a after 20 hrs by broth microdilution assay; assay type: functional; outline: as §2
Staphylococcus aureus [18] = assay: Potency index, ratio of vancomycin MIC to compound MIC for antibacterial activity against vancomycin-resistant Staphylococcus aureus VRS10; assay type: functional
J774 = assay: Cytotoxicity against mouse J774 cells assessed as reduction in cell viability up to 16 ug/ml after 24 hrs by MTS assay; assay type: cell-based; conditions: j774, 24 h
Outline: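 J774 murine macrophages were grown in DMEM with 10% FBS at 37 °C, 5% CO2. Compounds were tested at 8, 16 and 32 μg/mL in triplicate for 24 h, with a DMSO-matched control. MTS was added for 4 h and absorbance read at 490 nm. Viability is given as % of DMSO control (mean ± SD); Student t-test with Holm-Sidak test.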

[19] = Selectivity index, ratio of toxic concentration for human HRT18 cells to MIC for methicillin-resistant Staphylococcus aureus; assay type: toxicity; conditions: read-out: Selectivity Index
HRT-18 cell line = assay: Cytotoxicity against human HRT18 cells assessed as reduction in cell viability up to 32 ug/ml after 2 hrs by MTS assay; assay type: cell-based; conditions: hrt-18, 2 h
Staphylococcus aureus [20] = assay: Ratio of MBC to MIC for vancomycin-resistant Staphylococcus aureus VRS10; assay type: functional; outline: as §3
Staphylococcus aureus [21] = assay: Ratio of MBC to MIC for methicillin-resistant Staphylococcus aureus USA300; assay type: functional; conditions: read-out: Ratio; outline: as §3
Staphylococcus aureus [22] = assay: Potency index, ratio of vancomycin MIC to compound MIC for antibacterial activity against vancomycin-resistant Staphylococcus aureus VRS12; assay type: functional
Staphylococcus aureus [23] = assay: Antibacterial activity against vancomycin-resistant Staphylococcus aureus VRS12 after 20 hrs by broth microdilution assay; assay type: functional; conditions: VRS12, 20 h; outline: as §2
Staphylococcus aureus [24] = assay: Bactericidal activity against methicillin-resistant Staphylococcus aureus NRS119 up to 18 hrs by broth microdilution assay; assay type: functional; conditions: NRS119, 18 h, read-out: MBC99.9
Staphylococcus aureus [25] = assay: Antibacterial activity against methicillin-resistant Staphylococcus aureus NRS123 (USA400) infected in mouse J774 cells at 16 ug/ml after 24 hrs; assay type: functional, organism-based
Outline: (§4)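 J774 macrophages grown in DMEM with 10% FBS at 37 °C, 5% CO2. Infected with USA400 at MOI ~100:1 for 1 h, then washed with gentamicin 50 μg/mL. Treated in triplicate wells for 24 h, washed with gentamicin again and lysed with 0.1% Triton X-100. Lysate plated on tryptic soy agar for 18–22 h; CFU/mL counted.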

Staphylococcus aureus [26] = assay: Antibacterial activity against methicillin-resistant Staphylococcus aureus NRS119 after 20 hrs by broth microdilution assay; assay type: functional; conditions: NRS119, 20 h; outline: as §2
Staphylococcus aureus [27] = assay: Antibacterial activity against methicillin-resistant Staphylococcus aureus USA300 infected in Caenorhabditis elegans AU37 assessed as reduction in bacterial burden at 20 ug/ml after 18 hrs relative to control; assay type: functional
Outline: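 L4-stage C. elegans AU37 infected on USA300 lawns for 6 h and washed with M9 buffer. 25–30 worms per well exposed to 20 μg/mL for 18 h, in triplicate. Worms then lysed and plated on TSA with 5 μg/mL nalidixic acid for 17 h at 37 °C. CFU per worm expressed as % reduction versus PBS.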

Staphylococcus aureus [28] = assay: Antibacterial activity against methicillin-resistant Staphylococcus aureus NRS123 (USA400) infected in mouse J774 cells at 4 ug/ml after 24 hrs; assay type: functional, organism-based; outline: as §4

N#CC(C#N)=NNc1cccc(Cl)c1 [CARBONYL CYANIDE M-CHLOROPHENYLHYDRAZONE]
pEC50 [1]: 6.68
pEC50 [2]: 6.33

CCCC#Cc1ccc(-c2nc(C)c(/C(C)=N/NC(=N)N)s2)cc1
Ratio (Staphylococcus aureus [3]): >100
MBC (Staphylococcus aureus [4]): 1 µg/mL (≈ 2.95 µM)
MIC (Staphylococcus aureus [5]): 1 µg/mL (≈ 2.95 µM)
MBC (Staphylococcus aureus [6]): 8 µg/mL (≈ 23.6 µM)
MIC (Staphylococcus aureus [7]): 1 µg/mL (≈ 2.95 µM)
Ratio (Staphylococcus aureus [8]): <=3
Activity (Staphylococcus aureus [9]): Active
MBC (Staphylococcus aureus [10]): 1 µg/mL (≈ 2.95 µM)
Ratio (Staphylococcus aureus [11]): <=3
Activity (Staphylococcus aureus [12]): Active
MBC (Staphylococcus aureus [13]): 2 µg/mL (≈ 5.89 µM)
MIC (Staphylococcus aureus [14]): 1 µg/mL (≈ 2.95 µM)
Ratio (Staphylococcus aureus [15]): <=3
Ratio (Staphylococcus aureus [16]): <=3
MIC (Staphylococcus aureus [17]): ≤ 0.5 µg/mL
Ratio (Staphylococcus aureus [18]): >100
Activity (J774): Non-Toxic
selectivity ratio [19]: 7 to 31
Activity (HRT-18 cell line): Non-Toxic
Ratio (Staphylococcus aureus [20]): <=3
Ratio (Staphylococcus aureus [21]): 8
Ratio (Staphylococcus aureus [22]): 16
MIC (Staphylococcus aureus [23]): 1 µg/mL (≈ 2.95 µM)
MBC (Staphylococcus aureus [24]): 1 µg/mL (≈ 2.95 µM)
Activity (Staphylococcus aureus [25]): Active
MIC (Staphylococcus aureus [26]): 1 µg/mL (≈ 2.95 µM)

CN[C@H](CC(C)C)C(=O)N[C@H]1C(=O)N[C@@H](CC(N)=O)C(=O)N[C@H]2C(=O)N[C@H]3C(=O)N[C@H](C(=O)N[C@H](C(=O)O)c4cc(O)cc(O)c4-c4cc3ccc4O)[C@H](O)c3ccc(c(Cl)c3)Oc3cc2cc(c3O[C@@H]2O[C@H](CO)[C@@H](O)[C@H](O)[C@H]2O[C@H]2C[C@](C)(N)[C@H](O)[C@H](C)O2)Oc2ccc(cc2Cl)[C@H]1O [VANCOMYCIN]
Activity (Staphylococcus aureus [9]): Active
MBC (Staphylococcus aureus [10]): 256 µg/mL (≈ 177 µM)
Activity (Staphylococcus aureus [27]): Active
Activity (Staphylococcus aureus [28]): inactive
MIC (Staphylococcus aureus [23]): 16 µg/mL (≈ 11 µM)
